{
  "source": "ChEMBL document CHEMBL1921792",
  "about": "“Synthesis and anticonvulsant activity of trans- and cis-2-(2,6-dimethylphenoxy)-N-(2- or 4-hydroxycyclohexyl)acetamides and their amine analogs” (Bioorg Med Chem, 2011)",
  "key": {"Rattus norvegicus [1]": {"test_system": "Rattus norvegicus", "test": "Neurotoxicity in rat assessed as neurological deficit at 125 mg/kg, po after 4 hrs", "format": "toxicity, organism-based", "set-up": "dose 125 mg/kg, route oral", "conditions": "in vivo", "how_it_was_run": "(§1)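 Rats given the compound, suspended in 0.5% methylcellulose, by the stated route and dose. Neurological deficit was recorded at the listed times as ataxia and loss of placing response and muscle tone. Reported as number of rats showing toxicity/number tested.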"}, "[2]": {"test": "Neurotoxicity in ip dosed mouse assessed as inability to maintain equilibrium on rotarod by rotarod test", "format": "toxicity, organism-based", "conditions": "in vivo", "how_it_was_run": "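Mice dosed ip with a suspension in 0.5% methylcellulose, then placed on a 1 inch knurled plastic rod rotating at 6 rpm. Toxicity = failure to keep equilibrium for at least 1 min in each of three trials.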"}, "Rattus norvegicus [3]": {"test_system": "Rattus norvegicus", "test": "Anticonvulsant activity in po dosed rat assessed as time to show peak effect of protection against maximal electric shock-induced seizures", "format": "functional", "how_it_was_run": "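Time-to-peak-effect assay: MES protection read at 0.25–4 h after dosing. Mice ip (60–130 mg/kg), rats po (15 or 30 mg/kg) or ip (30 mg/kg). Groups of 4–8; result is protected/tested.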"}, "Rattus norvegicus [4]": {"test_system": "Rattus norvegicus", "test": "Neurotoxicity in rat assessed as neurological deficit at 500 mg/kg, po after 1 hr", "format": "toxicity, organism-based", "set-up": "dose 500 mg/kg, route oral", "conditions": "in vivo", "how_it_was_run": "as §1"}, "Rattus norvegicus [5]": {"test_system": "Rattus norvegicus", "test": "Neurotoxicity in rat assessed as neurological deficit at 500 mg/kg, po after 2 hrs", "format": "toxicity, organism-based", "set-up": "dose 500 mg/kg, route oral", "conditions": "in vivo", "how_it_was_run": "as §1"}, "Rattus norvegicus [6]": {"test_system": "Rattus norvegicus", "test": "Neurotoxicity in rat assessed as neurological deficit at 250 mg/kg, po after 24 hrs", "format": "toxicity, organism-based", "set-up": "dose 250 mg/kg, route oral", "conditions": "in vivo", "how_it_was_run": "as §1"}, "Rattus norvegicus [7]": {"test_system": "Rattus norvegicus", "test": "Neurotoxicity in rat assessed as neurological deficit at 250 mg/kg, po after 1 hr", "format": "toxicity, organism-based", "set-up": "dose 250 mg/kg, route oral", "conditions": "in vivo", "how_it_was_run": "as §1"}, "Rattus norvegicus [8]": {"test_system": "Rattus norvegicus", "test": "Neurotoxicity in rat assessed as neurological deficit at 250 mg/kg, po after 6 hrs", "format": "toxicity, organism-based", "set-up": "dose 250 mg/kg, route oral", "conditions": "in vivo", "how_it_was_run": "as §1"}, "Rattus norvegicus [9]": {"test_system": "Rattus norvegicus", "test": "Neurotoxicity in rat assessed as neurological deficit at 125 mg/kg, po after 0.5 hrs", "format": "toxicity, organism-based", "set-up": "dose 125 mg/kg, route oral", "conditions": "in vivo", "how_it_was_run": "as §1"}, "Rattus norvegicus [10]": {"test_system": "Rattus norvegicus", "test": "Neurotoxicity in rat assessed as neurological deficit at 62.5 mg/kg, po after 0.5 hrs", "format": "toxicity, organism-based", "set-up": "dose 62.5 mg/kg, route oral", "conditions": "in vivo", "how_it_was_run": "(§2)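 Rats dosed orally with test agent suspended in 0.5% methylcellulose and observed for up to 24 h (time-to-peak-effect design). Neurological deficit was scored as ataxia with loss of placing response and muscle tone. Two rats per dose per time point; results given as number toxic/number tested.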"}, "Rattus norvegicus [11]": {"test_system": "Rattus norvegicus", "test": "Neurotoxicity in rat assessed as neurological deficit at 62.5 mg/kg, po after 1 hr", "format": "toxicity, organism-based", "set-up": "dose 62.5 mg/kg, route oral", "conditions": "in vivo", "how_it_was_run": "as §2"}, "Rattus norvegicus [12]": {"test_system": "Rattus norvegicus", "test": "Neurotoxicity in rat assessed as neurological deficit at 125 mg/kg, po after 6 hrs", "format": "toxicity, organism-based", "set-up": "dose 125 mg/kg, route oral", "conditions": "in vivo", "how_it_was_run": "as §1"}, "Rattus norvegicus [13]": {"test_system": "Rattus norvegicus", "test": "Neurotoxicity in rat assessed as neurological deficit at 500 mg/kg, po after 0.5 hrs", "format": "toxicity, organism-based", "set-up": "dose 500 mg/kg, route oral", "conditions": "in vivo", "how_it_was_run": "as §1"}, "Rattus norvegicus [14]": {"test_system": "Rattus norvegicus", "test": "Neurotoxicity in rat assessed as neurological deficit at 250 mg/kg, po after 0.5 hrs", "format": "toxicity, organism-based", "set-up": "dose 250 mg/kg, route oral", "conditions": "in vivo", "how_it_was_run": "as §1"}, "Rattus norvegicus [15]": {"test_system": "Rattus norvegicus", "test": "Neurotoxicity in rat assessed as neurological deficit at 30 mg/kg, po after 2 hrs […]", "format": "toxicity, organism-based", "set-up": "dose 30 mg/kg, route oral", "conditions": "in vivo", "how_it_was_run": "as §1"}, "Mus musculus [16]": {"test_system": "Mus musculus", "test": "Neurotoxicity in mouse assessed as inability to maintain equilibrium on rotarod at 30 mg/kg, ip after 4 hrs by rotarod test", "format": "toxicity, organism-based", "set-up": "dose 30 mg/kg, route intraperitoneal", "conditions": "in vivo", "how_it_was_run": "(§3)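 Drug given ip to mice as a suspension in 0.5% methylcellulose. At the stated time after dosing, each mouse was placed on a 1 inch knurled rod turning at 6 rpm. Neurotoxicity = inability to stay balanced at least 1 min in each of three trials. Scored as animals toxic/animals tested in small groups.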"}, "Rattus norvegicus [17]": {"test_system": "Rattus norvegicus", "test": "Neurotoxicity in rat assessed as neurological deficit at 62.5 mg/kg, po after 6 hrs", "format": "toxicity, organism-based", "set-up": "dose 62.5 mg/kg, route oral", "conditions": "in vivo", "how_it_was_run": "as §2"}, "Rattus norvegicus [18]": {"test_system": "Rattus norvegicus", "test": "Anticonvulsant activity in po dosed rat assessed as protection against maximal electric shock-induced seizures", "format": "functional"}, "Rattus norvegicus [19]": {"test_system": "Rattus norvegicus", "test": "Neurotoxicity in rat assessed as neurological deficit at 62.5 mg/kg, po after 0.25 hrs", "format": "toxicity, organism-based", "set-up": "dose 62.5 mg/kg, route oral", "conditions": "in vivo", "how_it_was_run": "as §2"}, "Mus musculus [20]": {"test_system": "Mus musculus", "test": "Neurotoxicity in mouse assessed as inability to maintain equilibrium on rotarod at 130 mg/kg, ip after 1 hr by rotarod test", "format": "toxicity, organism-based", "set-up": "dose 130 mg/kg, route intraperitoneal", "conditions": "in vivo", "how_it_was_run": "as §3"}, "Rattus norvegicus [21]": {"test_system": "Rattus norvegicus", "test": "Neurotoxicity in rat assessed as neurological deficit at 125 mg/kg, po after 8 hrs", "format": "toxicity, organism-based", "set-up": "dose 125 mg/kg, route oral", "conditions": "in vivo", "how_it_was_run": "as §1"}, "Rattus norvegicus [22]": {"test_system": "Rattus norvegicus", "test": "Neurotoxicity in rat assessed as neurological deficit at 500 mg/kg, po after 0.25 hrs", "format": "toxicity, organism-based", "set-up": "dose 500 mg/kg, route oral", "conditions": "in vivo", "how_it_was_run": "as §1"}, "Rattus norvegicus [23]": {"organism": "Rattus norvegicus", "test": "Protective index, ratio of TD50 for neurotoxicity in rat to ED50 for inhibition of maximal electroshock-induced seizures in rat", "format": "functional"}, "Mus musculus [24]": {"organism": "Mus musculus", "test": "Protective index, ratio of TD50 for neurotoxicity in mouse to ED50 for inhibition of maximal electroshock-induced seizures in mouse", "format": "functional"}, "Rattus norvegicus [25]": {"test_system": "Rattus norvegicus", "test": "Neurotoxicity in rat assessed as neurological deficit at 125 mg/kg, po after 24 hrs", "format": "toxicity, organism-based", "set-up": "dose 125 mg/kg, route oral", "conditions": "in vivo", "how_it_was_run": "as §1"}, "Rattus norvegicus [26]": {"test_system": "Rattus norvegicus", "test": "Neurotoxicity in rat assessed as neurological deficit at 62.5 mg/kg, po after 24 hrs", "format": "toxicity, organism-based", "set-up": "dose 62.5 mg/kg, route oral", "conditions": "in vivo", "how_it_was_run": "as §2"}, "Rattus norvegicus [27]": {"test_system": "Rattus norvegicus", "test": "Neurotoxicity in rat assessed as neurological deficit at 500 mg/kg, po after 8 hrs", "format": "toxicity, organism-based", "set-up": "dose 500 mg/kg, route oral", "conditions": "in vivo", "how_it_was_run": "as §2"}},
  "data": [
    {"smiles": "Cc1cccc(C)c1OCC(=O)NC1CCCCC1O.Cl", "note": "(racemic; 1)", "values": [
      {"measurement": "Activity", "setting": "Rattus norvegicus [1]", "result": "Non-toxic"},
      {"measurement": "TD50", "setting": "[2]", "result": 106, "unit": "mg/kg"},
      {"measurement": "Time", "setting": "Rattus norvegicus [3]", "result": 0.25, "unit": "h"},
      {"measurement": "Activity", "setting": "Rattus norvegicus [4]", "result": "Non-toxic"},
      {"measurement": "Activity", "setting": "Rattus norvegicus [5]", "result": "Non-toxic"},
      {"measurement": "Activity", "setting": "Rattus norvegicus [6]", "result": "Non-toxic"},
      {"measurement": "Activity", "setting": "Rattus norvegicus [7]", "result": "Non-toxic"},
      {"measurement": "Activity", "setting": "Rattus norvegicus [8]", "result": "Non-toxic"},
      {"measurement": "Activity", "setting": "Rattus norvegicus [9]", "result": "Non-toxic"},
      {"measurement": "Activity", "setting": "Rattus norvegicus [10]", "result": "Non-toxic"},
      {"measurement": "Activity", "setting": "Rattus norvegicus [11]", "result": "Non-toxic"},
      {"measurement": "Activity", "setting": "Rattus norvegicus [12]", "result": "Non-toxic"},
      {"measurement": "Activity", "setting": "Rattus norvegicus [13]", "result": "Non-toxic"},
      {"measurement": "Activity", "setting": "Rattus norvegicus [14]", "result": "Non-toxic"},
      {"measurement": "Activity", "setting": "Rattus norvegicus [15]", "result": "Non-toxic"},
      {"measurement": "Activity", "setting": "Mus musculus [16]", "result": "Non-toxic"},
      {"measurement": "Activity", "setting": "Rattus norvegicus [17]", "result": "Non-toxic"},
      {"measurement": "ED50", "setting": "Rattus norvegicus [18]", "result": 23.6, "unit": "mg/kg"},
      {"measurement": "Activity", "setting": "Rattus norvegicus [19]", "result": "Non-toxic"},
      {"measurement": "Activity", "setting": "Mus musculus [20]", "result": "Non-toxic"},
      {"measurement": "Activity", "setting": "Rattus norvegicus [21]", "result": "Non-toxic"},
      {"measurement": "Activity", "setting": "Rattus norvegicus [22]", "result": "Non-toxic"},
      {"measurement": "Ratio TD50/ED50", "setting": "Rattus norvegicus [23]", "result": ">21.218"},
      {"measurement": "Ratio TD50/ED50", "setting": "Mus musculus [24]", "result": 2.475},
      {"measurement": "Activity", "setting": "Rattus norvegicus [25]", "result": "Non-toxic"},
      {"measurement": "Activity", "setting": "Rattus norvegicus [26]", "result": "Non-toxic"},
      {"measurement": "Activity", "setting": "Rattus norvegicus [27]", "result": "Non-toxic"}
    ]}
  ]
}
